Results: ChEMBL document CHEMBL4354876, “A Selective Modulator of Peroxisome Proliferator-Activated Receptor γ with an Unprecedented Binding Mode” (J Med Chem, 2020)
Activity calls are given as the source filed them. The calls are words filed in the database; no cut-off is given here.

Experiments:
[1] = target: T1, Peroxisome proliferator-activated receptor delta (Homo sapiens) (UniProt Q03181); experiment: Partial agonist activity at Gal4-fused PPARdelta LBD (unknown origin) expressed in HEK293T cells at 10 uM after 14 to 16 hrs by dual-Glo luciferase assay; type: cell-based
T1 sequence (whole entry): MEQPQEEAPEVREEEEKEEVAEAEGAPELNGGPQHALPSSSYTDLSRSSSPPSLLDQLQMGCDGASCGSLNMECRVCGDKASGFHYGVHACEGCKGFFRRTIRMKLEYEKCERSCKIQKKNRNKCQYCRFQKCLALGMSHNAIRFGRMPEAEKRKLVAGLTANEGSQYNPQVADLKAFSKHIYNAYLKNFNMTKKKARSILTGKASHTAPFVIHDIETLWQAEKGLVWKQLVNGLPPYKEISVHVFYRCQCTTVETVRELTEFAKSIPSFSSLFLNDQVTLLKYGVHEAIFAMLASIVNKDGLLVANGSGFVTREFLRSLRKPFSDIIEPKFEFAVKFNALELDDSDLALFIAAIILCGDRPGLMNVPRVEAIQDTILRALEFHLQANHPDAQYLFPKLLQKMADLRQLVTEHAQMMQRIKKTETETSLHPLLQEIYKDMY

[2] = target: T2, Peroxisome proliferator-activated receptor gamma (Homo sapiens, UniProt P37231); experiment: Partial agonist activity at Gal4-fused PPARgamma LBD (unknown origin) expressed in HEK293T cells after 14 to 16 hrs by dual-Glo luciferase assay; type: cell-based
T2 sequence (P37231 whole entry): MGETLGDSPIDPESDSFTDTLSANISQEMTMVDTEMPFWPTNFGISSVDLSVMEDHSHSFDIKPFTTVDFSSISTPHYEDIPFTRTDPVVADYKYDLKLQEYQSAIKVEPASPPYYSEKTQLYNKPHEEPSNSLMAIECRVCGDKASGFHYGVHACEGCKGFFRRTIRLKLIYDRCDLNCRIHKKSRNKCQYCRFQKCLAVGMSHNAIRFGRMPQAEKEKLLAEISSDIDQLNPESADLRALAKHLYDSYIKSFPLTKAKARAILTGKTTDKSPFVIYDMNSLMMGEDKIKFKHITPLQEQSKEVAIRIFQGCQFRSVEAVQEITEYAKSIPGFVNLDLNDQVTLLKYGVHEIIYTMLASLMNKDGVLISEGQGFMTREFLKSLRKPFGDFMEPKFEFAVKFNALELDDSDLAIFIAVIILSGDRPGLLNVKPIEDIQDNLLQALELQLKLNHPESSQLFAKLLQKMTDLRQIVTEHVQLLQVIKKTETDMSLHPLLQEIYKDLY
Summary of the method: (§1)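 Gal4 hybrid reporter assay in transiently transfected HEK293T cells. Constructs fuse the yeast Gal4 DNA-binding domain to the human receptor LBD. Firefly luciferase is the reporter. Constitutive renilla luciferase monitors transfection efficiency and toxicity. EC50 and maximal relative activation are reported as mean±S.E.M., n≥3.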

[3] = target: T3, Peroxisome proliferator-activated receptor alpha (Homo sapiens, UniProt Q07869); experiment: Partial agonist activity at Gal4-fused PPARalpha LBD (unknown origin) expressed in HEK293T cells after 14 to 16 hrs by dual-Glo luciferase assay; type: cell-based; summary of the method: as §1
T3 sequence (Q07869 whole entry): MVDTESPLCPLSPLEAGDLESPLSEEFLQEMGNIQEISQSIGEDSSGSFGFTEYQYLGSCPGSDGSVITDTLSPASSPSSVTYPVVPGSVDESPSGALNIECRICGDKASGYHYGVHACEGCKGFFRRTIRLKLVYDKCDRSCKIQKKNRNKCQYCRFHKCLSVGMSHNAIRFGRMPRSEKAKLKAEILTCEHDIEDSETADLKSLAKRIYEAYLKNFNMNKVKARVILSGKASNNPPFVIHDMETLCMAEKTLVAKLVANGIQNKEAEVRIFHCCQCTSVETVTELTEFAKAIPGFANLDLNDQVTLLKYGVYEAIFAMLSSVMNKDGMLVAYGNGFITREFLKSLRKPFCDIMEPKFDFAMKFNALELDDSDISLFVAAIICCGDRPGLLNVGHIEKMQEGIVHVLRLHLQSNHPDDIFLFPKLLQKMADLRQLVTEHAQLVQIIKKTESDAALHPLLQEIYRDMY

[4] = target: T4, Peroxisome proliferator-activated receptor gamma (Homo sapiens) (UniProt P37231); experiment: Partial agonist activity at Gal4-fused PPARgamma LBD (unknown origin) expressed in HEK293T cells after 14 to 16 hrs by dual-Glo luciferase assay relative to pioglitazone; type: cell-based; summary of the method: as §1
T4 sequence (whole entry): T2 sequence (P37231 whole entry)

[5] = target: T5, Peroxisome proliferator-activated receptor alpha (Homo sapiens) (UniProt Q07869); experiment: Partial agonist activity at Gal4-fused PPARalpha LBD (unknown origin) expressed in HEK293T cells after 14 to 16 hrs by dual-Glo luciferase assay relative to GW7647; type: cell-based; summary of the method: as §1
T5 sequence (whole entry): T3 sequence (Q07869 whole entry)

[6] = target: T1, Peroxisome proliferator-activated receptor delta (Homo sapiens); experiment: Partial agonist activity at Gal4-fused PPARdelta LBD (unknown origin) expressed in HEK293T cells after 14 to 16 hrs by dual-Glo luciferase assay relative to L165041; type: cell-based; summary of the method: as §1
[7] = target: T6, Peroxisome proliferator-activated receptor delta (Homo sapiens, UniProt Q03181); experiment: Partial agonist activity at Gal4-fused PPARdelta LBD (unknown origin) expressed in HEK293T cells after 14 to 16 hrs by dual-Glo luciferase assay; type: cell-based; summary of the method: as §1
T6 sequence (Q03181 whole entry): T1 sequence (whole entry)

[8] = Effect on recombinant PPARgamma LBD/N-terminal GFP-fused RXRalpha mutant LBD (unknown origin) protein-protein dimerization at 10 uM measured after 2 hrs by HTRF assay; settings: human
Summary of the method: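 Cell-free HTRF assay of PPARγ–RXRα dimerization on recombinant proteins.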

[9] = target: T7, RXR alpha/PPAR gamma (Homo sapiens) (UniProt P37231+P19793); experiment: Partial agonist activity at 1:1 Gal4-fused PPARgamma LBD/Gal4-fused RXRalpha (unknown origin) expressed in HEK293T cells after 14 to 16 hrs by dual-Glo luciferase assay; type: cell-based
Summary of the method: (§2)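 Gal4-PPARγ hybrid reporter assay in HEK293T cells with Gal4-RXRα co-transfected. Firefly luciferase is the read-out, with constitutive renilla as the transfection and viability control. Efficacy is expressed relative to pioglitazone (1 µM). Activity data are normalized to counter variations in receptor protein amount.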

[10] = target: T4, Peroxisome proliferator-activated receptor gamma (Homo sapiens); experiment: Partial agonist activity at recombinant N-terminal GFP-fused PPARgamma LBD (unknown origin) assessed as increase in biotinylated-CBP peptide recruitment measured after 2 hrs by HTRF assay
Summary of the method: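 Cell-free HTRF assay of CBP coactivator recruitment to recombinant PPARγ protein.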

[11] = target: T7, RXR alpha/PPAR gamma (Homo sapiens); experiment: Partial agonist activity at 1:2 Gal4-fused PPARgamma LBD/Gal4-fused RXRalpha (unknown origin) expressed in HEK293T cells at 0.1 to 1 uM after 14 to 16 hrs by dual-Glo luciferase assay; type: cell-based; summary of the method: as §2
[12] = tested on: PPARgamma/RXR (Homo sapiens); experiment: Partial agonist activity at PPARgamma/RXR (unknown origin) expressed in HEK293T cells at 0.1 to 1 uM after 14 to 16 hrs by PPRE1 reporter gene based dual-Glo luciferase assay; settings: HEK-293T

| Structure (SMILES) | Activity [1] | EC50 [2] [µM] | EC50 [3] [µM] | max activation [4] [%] | max activation [5] [%] | max activation [6] [%] | EC50 [7] [µM] | Activity [8] | Activity [9] | Activity [10] | Activity [11] | EC50 [12] [µM] |
| --- | --- | --- | --- | --- | --- | --- | --- | --- | --- | --- | --- | --- |
| CCCCCCC(Sc1nc2ccc(NCc3ccc(Cl)c(Cl)c3)cc2s1)C(=O)O (centres undefined) | – | 2.8 | 1.4 | 73 | 26 | – | > 10 | – | – | – | – | – |
| CCCCCC[C@H](Sc1nc2ccc(NS(=O)(=O)c3ccc(Cl)cc3Cl)cc2s1)C(=O)O | – | 0.16 | 0.25 | 75 | 28 | 13 | 0.4 | Not Active | – | – | – | – |
| CCCCCCC(Sc1nc2ccc(NS(=O)(=O)c3ccc(C(C)(C)C)cc3)cc2s1)C(=O)O (centres undefined) | inactive | 0.7 | 0.9 | 30 | 17 | – | – | – | – | – | – | – |
| CCCCCC[C@@H](Sc1nc2ccc(NS(=O)(=O)c3ccc(Cl)cc3Cl)cc2s1)C(=O)O | – | 0.0016 | 0.43 | 101 | 18 | 26 | 0.81 | Not Active | Active | Active | Active | 0.16 |
| CCCCCCC(Sc1nc2ccc(NCc3ccc(C(F)(F)F)cc3)cc2s1)C(=O)O (centres undefined) | – | 1.8 | 3.1 | 39 | 59 | – | > 10 | – | – | – | – | – |
| CCCCCCC(Sc1nc2ccc(NCc3cc(Cl)cc(Cl)c3)cc2s1)C(=O)O (centres undefined) | – | 2.9 | 3.8 | 35 | 19 | 25 | 9.2 | – | – | – | – | – |
| CCCCCCC(Sc1nc2ccc(NCc3ccc(C(C)(C)C)cc3)cc2s1)C(=O)O (centres undefined) | inactive | 3.7 | 4 | 28 | 39 | – | – | – | – | – | – | – |
| CCCCCCC(Sc1nc2ccc(NS(=O)(=O)c3ccc(Cl)cc3)cc2s1)C(=O)O (centres undefined) | – | 0.05 | 0.7 | 39 | 16 | 21 | 5.3 | – | – | – | – | – |

More lines, main results first:

| Activity [1] | EC50 [2] [µM] | EC50 [3] [µM] | max activation [4] [%] | max activation [5] [%] | max activation [6] [%] | EC50 [7] [µM] | Structure (SMILES) | Activity [8] | Activity [9] | Activity [10] | Activity [11] | EC50 [12] [µM] |
| --- | --- | --- | --- | --- | --- | --- | --- | --- | --- | --- | --- | --- |
| inactive | 0.26 | 5 | 26 | 23 | – | – | CCCCCCC(Sc1nc2ccc(NS(=O)(=O)c3ccc(-c4ccccc4)cc3)cc2s1)C(=O)O (centres undefined) | – | – | – | – | – |
| – | 4.3 | 3.1 | 19 | 12 | 22 | 6.2 | CCCCCCC(Sc1nc2ccc(NC(=O)c3ccc(C(C)(C)C)cc3)cc2s1)C(=O)O (centres undefined) | – | – | – | – | – |
| – | 1.7 | 1 | 47 | 28 | 19 | 6.1 | CCCCCCC(Sc1nc2ccc(NCc3ccccc3)cc2s1)C(=O)O (centres undefined) | – | – | – | – | – |
| – | 0.77 | 0.4 | 34 | 26 | – | > 10 | CCCCCCC(Sc1nc2ccc(NCc3ccc(-c4ccccc4)cc3)cc2s1)C(=O)O (centres undefined) | – | – | – | – | – |
| – | 3 | 4 | 53 | 32 | 23 | 4.3 | CCCCCCC(Sc1nc2ccc(NCc3ccc4ccccc4c3)cc2s1)C(=O)O (centres undefined) | – | – | – | – | – |
| inactive | 2.4 | 1.36 | 50 | 37 | – | – | CCCCCCC(Sc1nc2ccc(NCc3ccc(Cl)cc3)cc2s1)C(=O)O (centres undefined) | – | – | – | – | – |
| inactive | 3.7 | 4.4 | 7.1 | 11 | – | – | CCCCC(Sc1nc2ccc(NC(=O)c3ccc(C(C)(C)C)cc3)cc2s1)C(=O)O (centres undefined) | – | – | – | – | – |
| inactive | 1.5 | 1.9 | 47 | 51 | – | – | CCCCCCC(Sc1nc2ccc(NCc3cccc(Cl)c3)cc2s1)C(=O)O (centres undefined) | – | – | – | – | – |
| – | 4.9 | 0.77 | 43 | 31 | 27 | 7 | CCCCCCC(Sc1nc2ccc(NC(=O)c3ccccc3)cc2s1)C(=O)O (centres undefined) | – | – | – | – | – |
